Tests used:
A498 = test: Antiproliferative activity against human A498 cells assessed as reduction in cell viability at 30 uM incubated for 72 hrs by MTT assay relative to control; format: functional; conditions: A498, 72 h
Method in brief: (§1)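 MTT read-out. Cells seeded at 1,000-2,200/well, grown 12 hr at 37 °C, then compound added for 72 hr. MTT for 4 hr, formazan dissolved in DMSO, absorbance at 490 nm. Untreated-cell OD taken as 100% proliferation; inhibition reported at 30 μM.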

OS-RC-2 = test: Antiproliferative activity against human OS-RC2 cells assessed as reduction in cell viability at 30 uM incubated for 72 hrs by MTT assay relative to control; format: functional; conditions: OS-RC-2, 72 h; method in brief: as §1
[1] = molecular target: Speckle-type POZ protein (Homo sapiens) (UniProt O43791); test: Binding affinity to recombinant N-terminal GST/His-tagged MATH binding domain SPOP (unknown origin) expressed in Escherichia coli BL21 (DE3) assessed as change in melting temperature at 10 fold compound incubated for 15 mins by nano differential scanning fluorimetry (reference value: -1.7 degreeC)
[2] = molecular target: Speckle-type POZ protein (Homo sapiens) (UniProt O43791); test: Binding affinity to recombinant N-terminal GST/His-tagged MATH binding domain SPOP (unknown origin) expressed in Escherichia coli BL21 (DE3) assessed as change in melting temperature at 20 fold compound incubated for 15 mins by nano differential scanning fluorimetry (reference value: -3.8 degreeC)

Chain of Speckle-type POZ protein (Homo sapiens) (O43791 whole entry, the tested form may be a part): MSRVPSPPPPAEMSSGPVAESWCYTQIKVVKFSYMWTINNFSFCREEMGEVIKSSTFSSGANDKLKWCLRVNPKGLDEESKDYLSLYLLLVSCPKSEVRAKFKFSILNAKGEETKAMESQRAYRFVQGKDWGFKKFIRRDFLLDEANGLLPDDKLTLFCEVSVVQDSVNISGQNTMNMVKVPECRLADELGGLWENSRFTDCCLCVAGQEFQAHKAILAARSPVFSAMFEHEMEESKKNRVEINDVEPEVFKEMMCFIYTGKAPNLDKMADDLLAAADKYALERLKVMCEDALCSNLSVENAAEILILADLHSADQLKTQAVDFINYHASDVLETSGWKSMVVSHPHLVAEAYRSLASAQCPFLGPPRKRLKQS

`Cc1cccn2c(=O)c3cc(C(=O)NCC4CCCO4)c(=N)n(CCc4cccs4)c3nc12` (configuration not stated) was tested, and the inhibition at 30 µM (A498) was 86% and the inhibition at 30 µM (OS-RC-2) was 83%.

For `Cc1cccn2c(=O)c3cc(C(=O)NCCCN4CCOCC4)c(=N)n(-c4ccccc4)c3nc12`, the inhibition at 30 µM (A498) was 12% and the inhibition at 30 µM (OS-RC-2) was 23%.

In the case of `Cc1cccn2c(=O)c3cc(C(=O)NCCCN4CCOCC4)c(=N)n(CCc4c[nH]c5ccccc45)c3nc12`, the inhibition at 30 µM (A498) is reported as 55% and the inhibition at 30 µM (OS-RC-2) is reported as 51%.

With `O=C(NCCc1ccc(F)cc1)c1cc2cnccc2n(CCc2ccccc2)c1=O` the inhibition at 30 µM (A498) was 25% and the inhibition at 30 µM (OS-RC-2) was 16%.

`CCOC(=O)c1cc2cccnc2n(CCc2ccccc2)c1=O` gave an inhibition at 30 µM (A498) of 15% and an inhibition at 30 µM (OS-RC-2) of 19%.

`CCOC(=O)c1cc2c(=O)n3cccc(C)c3nc2n(Cc2ccccc2)c1=N` showed an inhibition at 30 µM (A498) of 24% and an inhibition at 30 µM (OS-RC-2) of 26%.

Work on `CCOC(=O)c1cc2c(=O)n3cccc(C)c3nc2n(-c2ccccc2)c1=N` yielded an inhibition at 30 µM (A498) of 51% and an inhibition at 30 µM (OS-RC-2) of 10%.

With `C#CCn1c(=N)c(C(=O)NCCCN2CCOCC2)cc2c(=O)n3cccc(C)c3nc21` the inhibition at 30 µM (A498) was 37% and the inhibition at 30 µM (OS-RC-2) was 37%.

In the case of `Cc1ccn2c(=O)c3cc(C(=O)NCCCN4CCOCC4)c(=N)n(CCc4cccs4)c3nc2c1`, the inhibition at 30 µM (A498) is reported as 75% and the inhibition at 30 µM (OS-RC-2) is reported as 77%.

`CCOC(=O)c1cc2cnccc2n(CCc2ccccc2)c1=O` was tested, and the inhibition at 30 µM (A498) was 14% and the inhibition at 30 µM (OS-RC-2) was 15%.

Work on `O=C(NCCc1ccc(F)cc1)c1cc2cccnc2n(CCc2ccccc2)c1=O` yielded an inhibition at 30 µM (A498) of 8% and an inhibition at 30 µM (OS-RC-2) of 14%.

Work on `CCN(CC)CCNC(=O)c1cc2cccnc2n(CCc2ccccc2)c1=O` yielded an inhibition at 30 µM (A498) of 13% and an inhibition at 30 µM (OS-RC-2) of 30%.

`Cc1cccn2c(=O)c3cc(C(=O)O)c(=N)n(Cc4ccccc4)c3nc12` gave an inhibition at 30 µM (A498) of 20% and an inhibition at 30 µM (OS-RC-2) of 32%.

With `Cc1cccn2c(=O)c3cc(C(=O)NCCCN4CCOCC4)c(=N)n(CCOc4ccccc4)c3nc12` the inhibition at 30 µM (A498) was 50% and the inhibition at 30 µM (OS-RC-2) was 36%.

`Cc1cccn2c(=O)c3cc(C(=O)NCCCN4CCOCC4)c(=N)n(Cc4ccncc4)c3nc12` showed an inhibition at 30 µM (A498) of 48% and an inhibition at 30 µM (OS-RC-2) of 35%.

Work on `CCOC(=O)c1cc2c(=O)n3cccc(C)c3nc2n(CCc2cccs2)c1=N` yielded a ΔTm [1] of 4.9 °C, an inhibition at 30 µM (A498) of 38% and an inhibition at 30 µM (OS-RC-2) of 49%. For the same compound, the ΔTm [2] was 5.3 °C.

In the case of `Cc1cccn2c(=O)c3cc(C(=O)NCCO)c(=N)n(CCc4cccs4)c3nc12`, the inhibition at 30 µM (A498) is reported as 83% and the inhibition at 30 µM (OS-RC-2) is reported as 81%.

For `CCOC(=O)c1cc2c(=O)n3cccc(C)c3nc2n(CCc2ccc(C)cc2)c1=N`, the ΔTm [1] was 0.8 °C, the inhibition at 30 µM (A498) was 51% and the inhibition at 30 µM (OS-RC-2) was 49%. For the same compound, the ΔTm [2] was 1.5 °C.

`Cc1cccn2c(=O)c3cc(C(=O)NCCCN4CCOCC4)c(=N)n(CCCN4CCOCC4)c3nc12` showed an inhibition at 30 µM (A498) of 27% and an inhibition at 30 µM (OS-RC-2) of 35%.

`Cc1cccn2c(=O)c3cc(C(=O)NCCc4ccc(F)cc4)c(=N)n(CCc4cccs4)c3nc12` gave an inhibition at 30 µM (A498) of 12% and an inhibition at 30 µM (OS-RC-2) of 21%.

In the case of `CCOC(=O)c1cc2c(=O)n3cccc(C)c3nc2n(CCc2ccc(Cl)cc2)c1=N`, the ΔTm [1] is reported as 0.8 °C, the inhibition at 30 µM (A498) is reported as 42% and the inhibition at 30 µM (OS-RC-2) is reported as 48%. The ΔTm [2] was 1.6 °C.

`Cc1cccn2c(=O)c3cc(C(=O)NCCCN4CCOCC4)c(=N)n(C(C)C)c3nc12` showed an inhibition at 30 µM (A498) of 11% and an inhibition at 30 µM (OS-RC-2) of 15%.

Work on `Cc1ccc(CCn2c(=N)c(C(=O)O)cc3c(=O)n4cccc(C)c4nc32)cc1` yielded an inhibition at 30 µM (A498) of 51% and an inhibition at 30 µM (OS-RC-2) of 31%.

`CCN(CC)CCNC(=O)c1cc2cnccc2n(CCc2ccccc2)c1=O` was tested, and the inhibition at 30 µM (A498) was 38% and the inhibition at 30 µM (OS-RC-2) was 11%.

Work on `Cc1cccn2c(=O)c3cc(C(=O)O)c(=N)n(CCc4ccccc4)c3nc12` yielded a ΔTm [1] of 2.3 °C, an inhibition at 30 µM (A498) of 13% and an inhibition at 30 µM (OS-RC-2) of 28%. The ΔTm [2] was 3.7 °C.

With `Cc1cccn2c(=O)c3cc(C(=O)O)c(=N)n(C(C)C)c3nc12` the inhibition at 30 µM (A498) was 18% and the inhibition at 30 µM (OS-RC-2) was 22%.

Compound `Cc1cccn2c(=O)c3cc(C(=O)NCCCN4CCOCC4)c(=N)n(Cc4ccccc4)c3nc12` has an inhibition at 30 µM (A498) of 58% and an inhibition at 30 µM (OS-RC-2) of 46%.

With `Cc1cccn2c(=O)c3cc(C(=O)NCCCN4CCOCC4)c(=N)n(CCc4ccccc4F)c3nc12` the inhibition at 30 µM (A498) was 61% and the inhibition at 30 µM (OS-RC-2) was 74%.

`Cc1cccn2c(=O)c3cc(C(=O)O)c(=N)n(-c4ccc(F)cc4)c3nc12` was tested, and the inhibition at 30 µM (A498) was 18% and the inhibition at 30 µM (OS-RC-2) was 33%.

Work on `Cc1cccn2c(=O)c3cc(C(=O)NCCCN4CCOCC4)c(=N)n(C)c3nc12` yielded an inhibition at 30 µM (A498) of 59% and an inhibition at 30 µM (OS-RC-2) of 62%.

`Cc1cccn2c(=O)c3cc(C(=O)O)c(=N)n(CCc4ccc(Cl)cc4)c3nc12` gave an inhibition at 30 µM (A498) of 57% and an inhibition at 30 µM (OS-RC-2) of 30%.

`Cc1cccn2c(=O)c3cc(C(=O)NCc4ccccc4)c(=N)n(CCc4cccs4)c3nc12` gave an inhibition at 30 µM (A498) of 60% and an inhibition at 30 µM (OS-RC-2) of 50%.

Compound `CCOC(=O)c1cc2c(=O)n3cccc(C)c3nc2n(Cc2ccco2)c1=N` has an inhibition at 30 µM (A498) of 59% and an inhibition at 30 µM (OS-RC-2) of 56%.

With `Cc1cccn2c(=O)c3cc(C(=O)NCCCc4ccccc4)c(=N)n(CCc4cccs4)c3nc12` the ΔTm [1] was 2.8 °C, the inhibition at 30 µM (A498) was 62% and the inhibition at 30 µM (OS-RC-2) was 58%. The ΔTm [2] was 2.6 °C.

Work on `Cc1cccn2c(=O)c3cc(C(=O)O)c(=N)n(CCc4cccs4)c3nc12` yielded an inhibition at 30 µM (A498) of 25% and an inhibition at 30 µM (OS-RC-2) of 37%.

In the case of `O=C(O)c1cc2cccnc2n(CCc2ccccc2)c1=O`, the inhibition at 30 µM (A498) is reported as 33% and the inhibition at 30 µM (OS-RC-2) is reported as 24%.

For `N=c1c(C(=O)NCCCN2CCOCC2)cc2c(=O)n3ccccc3nc2n1CCc1cccs1`, the inhibition at 30 µM (A498) was 62% and the inhibition at 30 µM (OS-RC-2) was 56%.

`O=C(O)c1cc2cnccc2n(CCc2ccccc2)c1=O` gave an inhibition at 30 µM (A498) of 21% and an inhibition at 30 µM (OS-RC-2) of 15%.

Work on `CCOC(=O)c1cc2c(=O)n3cccc(C)c3nc2n(-c2ccc(F)cc2)c1=N` yielded a ΔTm [1] of 1.7 °C, an inhibition at 30 µM (A498) of 33% and an inhibition at 30 µM (OS-RC-2) of 16%. The ΔTm [2] was 1.9 °C.

Compound `Cc1cccn2c(=O)c3cc(C(=O)NCCCN4CCOCC4)c(=N)n(CCN4CCOCC4)c3nc12` has an inhibition at 30 µM (A498) of 35% and an inhibition at 30 µM (OS-RC-2) of 40%.

`CCOC(=O)c1cc2c(=O)n3cccc(C)c3nc2n(CCc2ccccc2)c1=N` gave an inhibition at 30 µM (A498) of 24% and an inhibition at 30 µM (OS-RC-2) of 20%.

With `CCCn1c(=N)c(C(=O)OCC)cc2c(=O)n3cccc(C)c3nc21` the inhibition at 30 µM (A498) was 38% and the inhibition at 30 µM (OS-RC-2) was 35%.

`CCCn1c(=N)c(C(=O)O)cc2c(=O)n3cccc(C)c3nc21` was tested, and the inhibition at 30 µM (A498) was 21% and the inhibition at 30 µM (OS-RC-2) was 29%.

`Cc1cccn2c(=O)c3cc(C(=O)O)c(=N)n(Cc4ccco4)c3nc12` was tested, and the inhibition at 30 µM (A498) was 24% and the inhibition at 30 µM (OS-RC-2) was 16%.

`Cc1cccn2c(=O)c3cc(C(=O)O)c(=N)n(-c4ccccc4)c3nc12` was tested, and the inhibition at 30 µM (A498) was 24% and the inhibition at 30 µM (OS-RC-2) was 16%.

`Cc1cccn2c(=O)c3cc(C(=O)NCCCN4CCOCC4)c(=N)n(C4CCCCC4)c3nc12` showed an inhibition at 30 µM (A498) of 37% and an inhibition at 30 µM (OS-RC-2) of 22%.

For `Cc1cccn2c(=O)c3cc(C(=O)NCCN4CCOCC4)c(=N)n(CCc4cccs4)c3nc12`, the ΔTm [1] was 3.1 °C, the inhibition at 30 µM (A498) was 86% and the inhibition at 30 µM (OS-RC-2) was 82%. It also gave a ΔTm [2] of 3.3 °C.

For `CCOC(=O)c1cc2c(=O)n3cccc(C)c3nc2n(C(C)C)c1=N`, the inhibition at 30 µM (A498) was 27% and the inhibition at 30 µM (OS-RC-2) was 23%.

Compound `Cc1cccn2c(=O)c3cc(C(=O)NCCCN4CCOCC4)c(=N)n(-c4ccc(Cl)cc4)c3nc12` has an inhibition at 30 µM (A498) of 17% and an inhibition at 30 µM (OS-RC-2) of 38%.

Source: ChEMBL document CHEMBL4402603, “Structure-Activity Relationship of SPOP Inhibitors against Kidney Cancer” (J Med Chem, 2020)
